In ChEMBL document CHEMBL1777802, “Synthesis, DNA binding, fluorescence measurements and antiparasitic activity of DAPI related diamidines” (Bioorg Med Chem, 2010):

How the values were obtained:
L6 = experiment: Cytotoxicity against rat L6 cells; format: cell-based
How it was run: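 Cultured L6 rat myoblast cells were used for the cytotoxicity measurement, giving an IC50.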

[1] = test system: Trypanosoma brucei rhodesiense; experiment: Antiparasitic activity against Trypanosoma brucei rhodesiense STIB900
Plasmodium falciparum = experiment: Antiparasitic activity against Plasmodium falciparum K1
[2] = Selectivity index, ratio of IC50 for rat L6 cells to IC50 for Trypanosoma brucei rhodesiense STIB900; format: toxicity, cell-based; details: read-out: Ratio IC50
How it was run: (§1)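 Selectivity index is IC50 on cultured L6 rat myoblasts divided by IC50 on the parasite (P. falciparum K1 or T. b. rhodesiense STIB900).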

[3] = Selectivity index, ratio of IC50 for rat L6 cells to IC50 for Plasmodium falciparum K1; format: toxicity, cell-based; details: read-out: Ratio IC50; how it was run: as §1
[4] = test system: Poly(dA-dT)oligonucleotide
[5] = test system: Trypanosoma brucei rhodesiense; experiment: Ratio of DAPI IC50 to compound IC50 for Trypanosoma brucei rhodesiense STIB900

Structure (SMILES) | IC50 (L6) | IC50 [1] | IC50 (Plasmodium falciparum) | selectivity ratio [2] | selectivity ratio [3] | ΔTm [4] | Ratio IC50 [5]
Cl.Cl.N=C(N)c1ccc(C#Cc2cc3ccc(C(=N)N)cc3[nH]2)cc1 | 8700 nM | 6 nM | 3.8 nM | 1450 | 2290 | 19 °C | 3
N=C(N)c1ccc(-c2ccc(-c3ccc(C(=N)N)cc3)o2)cc1 [FURAMIDINE] | 6700 nM | – | – | – | – | – | –
Cl.Cl.N=C(N)c1ccc(-c2ccc(-c3cc4cc(C(=N)N)ccc4[nH]3)cc2)cc1 | 38900 nM | 4 nM | 0.7 nM | 9720 | 55600 | 20.9 °C | 4.5
N=C(N)c1ccc(C#Cc2cc3ccc(C(=N)N)cc3[nH]2)nc1 | 13000 nM | 215 nM | 14.1 nM | 60 | 933 | 12.2 °C | –
Cl.Cl.N=C(N)c1ccc2cc(C#Cc3ccc(C(=N)N)c(F)c3)[nH]c2c1 | 4500 nM | 9 nM | 5.9 nM | 500 | 763 | 16 °C | 2
N=C(N)c1ccc2cc(C#Cc3ccc(C(=N)N)nc3)[nH]c2c1 | 1600 nM | 3 nM | 3.1 nM | 533 | 516 | 19.1 °C | –
Cl.Cl.N=C(N)c1ccc(-c2ccc(-c3cc4ccc(C(=N)N)cc4[nH]3)cc2)cc1 | – | – | – | 5250 | 3180 | > 27 °C | 9
N=C(N)c1ccc2cc(-c3ccc(-c4ccccc4)cc3)[nH]c2c1 | 8400 nM | 8720 nM | 858 nM | 0.96 | 9.8 | 16 °C | –
N=C(N)c1ccc(-c2cc3ccc(C(=N)N)cc3[nH]2)cc1 [DAPI] | – | – | – | 51 | – | > 27 °C | –
N=C(N)c1ccc(-c2ccc(-c3nc4ccc(C(=N)N)cc4[nH]3)cc2)cc1 | – | – | – | 2210 | 34000 | > 27 °C | –
